PLCg1 inh = inhibitors of human phospholipase C gamma1; inhibition, % at 12.2 µM; P19174; actives 0.84% (n = 370,000); purified PLC-gamma1, fluorogenic substrate, fluorescence; in the data active means inhibition above about 9.5%
Target sequence (P19174 whole entry, looked up): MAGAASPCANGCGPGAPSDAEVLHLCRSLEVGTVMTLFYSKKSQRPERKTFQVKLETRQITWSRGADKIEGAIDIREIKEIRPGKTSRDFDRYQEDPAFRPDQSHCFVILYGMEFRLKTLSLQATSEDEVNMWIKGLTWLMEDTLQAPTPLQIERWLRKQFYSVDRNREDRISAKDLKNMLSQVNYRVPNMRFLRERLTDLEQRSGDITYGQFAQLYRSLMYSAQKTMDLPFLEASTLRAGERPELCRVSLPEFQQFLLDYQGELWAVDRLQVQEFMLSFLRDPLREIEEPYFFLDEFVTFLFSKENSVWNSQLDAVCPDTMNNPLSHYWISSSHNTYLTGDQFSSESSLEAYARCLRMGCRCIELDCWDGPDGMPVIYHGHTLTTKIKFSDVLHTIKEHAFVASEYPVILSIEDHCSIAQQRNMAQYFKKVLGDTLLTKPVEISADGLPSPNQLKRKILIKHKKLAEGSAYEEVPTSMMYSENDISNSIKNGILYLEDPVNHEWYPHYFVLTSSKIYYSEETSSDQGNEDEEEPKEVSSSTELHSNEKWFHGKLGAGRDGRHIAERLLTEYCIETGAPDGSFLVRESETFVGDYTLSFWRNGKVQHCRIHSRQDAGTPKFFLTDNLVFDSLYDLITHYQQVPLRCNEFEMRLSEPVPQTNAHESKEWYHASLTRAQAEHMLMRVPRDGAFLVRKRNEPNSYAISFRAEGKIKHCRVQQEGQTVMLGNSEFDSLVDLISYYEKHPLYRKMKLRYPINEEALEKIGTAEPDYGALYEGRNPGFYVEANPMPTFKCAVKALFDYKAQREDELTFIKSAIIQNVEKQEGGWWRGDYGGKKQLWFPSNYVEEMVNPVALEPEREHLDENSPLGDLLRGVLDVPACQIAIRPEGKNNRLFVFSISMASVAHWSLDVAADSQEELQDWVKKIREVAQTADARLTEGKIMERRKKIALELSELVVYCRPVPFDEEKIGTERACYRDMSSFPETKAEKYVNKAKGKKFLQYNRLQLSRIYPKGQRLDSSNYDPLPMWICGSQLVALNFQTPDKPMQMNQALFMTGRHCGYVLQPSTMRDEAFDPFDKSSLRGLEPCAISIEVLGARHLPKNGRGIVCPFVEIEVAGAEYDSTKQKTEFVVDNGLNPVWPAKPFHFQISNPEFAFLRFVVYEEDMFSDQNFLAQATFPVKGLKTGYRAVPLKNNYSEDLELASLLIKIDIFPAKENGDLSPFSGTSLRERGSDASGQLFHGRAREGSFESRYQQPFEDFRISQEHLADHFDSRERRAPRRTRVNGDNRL
Tn7 DDE FP = disrupts Tn7 cyclic peptide binding to fibrin D-Dimer-E complex; P02675; FP displacement of FITC-Tn7 peptide from fibrin DD(E); 0% = median of compound wells per plate; inhibition, % at 8.3 µM; actives 0.13% (n = 370,000); AID 720508;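 active means inhibition above the mean of compounds falling within the control limits plus 3 SD of them, cut at about 14% in these data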;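 further: 0% = plate median of compound wells and 100% = 10 µM Aha-Tn7 peptide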
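Assay system: Human clot-derived fibrin DD(E) complex | Buffer or medium: Tris/NaCl/CaCl2 buffer, pH 7.8 | Repeats: One replicate per compound | Benchmarks: Aha-Tn7 high control | Measure: % inhibition scaled between sample-field median and high-control FP | Schedule: 10 min plus 3 h, room temperature | Signal: Fluorescence polarization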
PLCb3 inh = inhibitors of human phospholipase C beta3; Q01970; Purified PLC-beta3, fluorogenic substrate, fluorescence; inhibition, % at 12.2 µM; actives 0.18% (n = 370,000); AID 720704; in the data active means inhibition above about 11%;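 further: 0% = median of compound wells on plate and 100% = full blocker control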
ADAM17 inh = inhibitors of human ADAM17. P78536. recombinant ADAM17, EDANS/DABCYL FRET peptide cleavage. actives 0.83% (n = 370,000). inhibition, % at 6.95 µM;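 active means inhibition above the mean of compounds lying between control limits plus 3 SD, set per campaign, cut at about 8.5% in these data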;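 further: 0% = DMSO-only wells as the low control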
DDE Tn6 FP inh = DD(E)-Tn6 binding inhibition, primary FP screen. actives 0.21% (n = 370,000). Fibrin DD(E) TRITC-Tn6 fluorescence polarization displacement. inhibition, % at 8.3 µM. P02675;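 active means inhibition above a per-campaign cutoff: mean of compounds within control limits plus 3 SD, cut at about 15% in these data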;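 further: 0% = median of all compound wells on the plate and 100% = blocking peptide control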
ADAM10 inh = ADAM10 inhibition, QFRET primary screen; actives 0.62% (n = 370,000); recombinant ADAM10, EDANS/DABCYL FRET peptide cleavage, 3 h; inhibition, % at 7 µM; O14672; AID 720582;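 active means inhibition above a per-campaign cutoff equal to the mean of compounds falling between control-based bounds plus 3 SD, cut at about 20% in these data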;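 further: 0% = DMSO wells while the 100% control is not disclosed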
ADAM10 counter = counter-screen for ADAM17 exosite inhibitors: inhibitors of human ADAM10. recombinant ADAM10, EDANS/DABCYL FRET peptide cleavage, 3 h. AID 743256. shares compounds with ADAM17 inh. actives 47% (n = 2,900). inhibition, % at 6.95 µM;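 active means mean inhibition over the triplicate runs exceeds the activity threshold set in the earlier primary screen, cut at about 20% in these data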;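 further: 0% = DMSO wells and 100% = marimastat wells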
ADAM17 confirm = human ADAM17 inhibition, confirmation; shares compounds with ADAM17 inh; recombinant ADAM17, EDANS/DABCYL QFRET peptide cleavage; inhibition, % at 6.95 µM; actives 65% (n = 2,900); AID 743257;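 active means mean inhibition across replicates above the hit cutoff set in the primary screen, cut at about 8.5% in these data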;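 further: 0% = DMSO wells and 100% = marimastat wells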
The depositor's hits bear a star; nt = not tested or not shown. Hits are enriched below; roughly 2.3% of the tested compounds scored in any of these assays.

SMILES	PLCg1 inh	Tn7 DDE FP	PLCb3 inh	ADAM17 inh	DDE Tn6 FP inh	ADAM10 inh	ADAM10 counter	ADAM17 confirm
COC(=O)C1CN(Cc2cn(CCOC(C)=O)nn2)CCS(=O)(=O)N1Cc1ccc(Cl)cc1 (centres undefined)	1	2	0	0	1	-5	nt	nt
C[C@H]1C2CC(OC(=O)Nc3cccc(F)c3)C(C2)[C@H]2CCCCN21 (some centres undefined)	-1	8	1	-6	3	-8	nt	nt
COc1ccccc1NC(=O)c1ccc(Cl)c(S(=O)(=O)N2CCCCC2)c1	9	-1	-8	10*	-10	14	3	3
C=CC[C@H]1c2ccccc2[C@H]2N3N=Cc4ccccc4[C@H]3[C@H](CCc3ccccc3)C(=O)N2N1C(=O)c1ccccc1	0	-2	1	11*	-3	15	5	8
CS(=O)(=O)c1ccccc1-c1nc(-c2ccc(C(F)(F)F)cc2)no1	6	-2	6	8.7*	1	18	9	5
COc1ccc(C2Oc3ccccc3C3=C2C(c2cccs2)n2ncnc2N3)cc1 (centres undefined)	-80	-9	-120	9.6*	-3	10	-7	9.3*
CCc1ccc(/C=C2/Sc3ccccc3N(CC(=O)NCC3CCCO3)C2=O)cc1 (centres undefined)	-24	4	-49	8.8*	-8	8	15	6
CC(C)CCNC(=O)CSc1nc2c(c(=O)[nH]1)CCC2	2	-1	2	0	-1	4	nt	nt
CCc1ccc(N2CC(C(=O)Nc3ccc(C)c(S(=O)(=O)N4CCOCC4)c3)CC2=O)cc1 (centres undefined)	5	5	0	9.8*	5	7	2	3
O=C(O)/C(=C\c1cccc(OCc2ccccc2)c1)c1ccc(F)cc1	-4	-1	-12	-3	-1	-5	nt	nt
CCCC(C)NC(=O)CC1Oc2ccccc2NC1=O (centres undefined)	1	-1	-1	1	3	-8	nt	nt
CCOc1ccc(CN(C)C(=O)c2ccc(S(=O)(=O)N(C)c3ccccc3OC)cc2)cc1	10*	-7	-2	18*	-4	16	4	5
Cc1noc(C)c1S(=O)(=O)N(C)C[C@H]1Oc2c(NC(=O)C3CCCCC3)cccc2C(=O)N([C@H](C)CO)C[C@@H]1C	3	-8	3	10*	9	5	5	2
COc1cc(OC)cc(C(=O)NC2CCCN(Cc3ccc(Cl)cc3)C2)c1 (centres undefined)	0	1	-1	4	5	2	nt	nt
O=C(CCC1CCCN(C(=O)C2CCCC2)C1)NCc1ccc(F)c(F)c1 (centres undefined)	0	1	2	-12	-3	0	nt	nt
COC(=O)[C@]12C[C@H](CC(=O)N3CCCC3)C(=O)N(Cc3ccc(Cl)cc3Cl)C1=C[C@H](C(C)C)O[C@@H]2C1CC1	3	-8	0	3	-6	9	nt	nt
Cc1ccc(S(=O)(=O)N2CCN(c3ccc(C(F)(F)F)cc3[N+](=O)[O-])CC2)cc1	3	4	1	10*	-1	18	22*	11*
NS(=O)(=O)c1ccc(CNC(=O)C2(c3ccc(Cl)cc3)CC2)cc1	5	2	-7	-3	-4	-3	nt	nt
Cc1ccc(NC(=S)NC2CC3CCC(C2)N3Cc2ccco2)c(C)c1 (centres undefined)	1	-8	-2	-4	-7	-2	nt	nt
COCCNC(=O)C1CC(=O)N(C2CCCC2)C1 (centres undefined)	-1	5	5	-3	2	2	nt	nt
O=C1C(Cc2ccccc2)NC(=S)N1c1ccccc1 (centres undefined)	8	-7	8	10*	-11	13	-2	2

Compound activity as filed in PubChem BioAssay.
